Source: ChEMBL document CHEMBL3046000, “Design and synthesis of 1-(benzothiazol-5-yl)-1H-1,2,4-triazol-5-ones as protoporphyrinogen oxidase inhibitors” (Bioorg Med Chem, 2013)

Assays:
[1] = Phytotoxicity against 4-leaf stage Triticum aestivum (wheat) plants assessed as plant growth inhibition at 150 g ai/ha applied through spraying measured 30 days after compound treatment under greenhouse conditions; assay type: organism-based; conditions: in vivo, read-out: GI
[2] = Phytotoxicity against four-leaf stage Brassica napus (oilseed rape) plants assessed as plant growth inhibition at 150 g ai/ha applied through spraying measured 30 days after compound treatment under greenhouse conditions; assay type: organism-based; conditions: in vivo, read-out: GI
[3] = Phytotoxicity against four-leaf stage Zea mays cv. Anjou (maize) plants assessed as plant growth inhibition at 150 g ai/ha applied through spraying measured 30 days after compound treatment under greenhouse conditions; assay type: organism-based; conditions: in vivo, read-out: GI
[4] = Phytotoxicity against four-leaf stage Gossypium hirsutum (cotton) plants assessed as plant growth inhibition at 150 g ai/ha applied through spraying measured 30 days after compound treatment under greenhouse conditions; assay type: organism-based; conditions: in vivo, read-out: GI
[5] = Phytotoxicity against 4-leaf stage Glycine max (soybean) plants assessed as plant growth inhibition at 150 g ai/ha applied through spraying measured 30 days after compound treatment under greenhouse conditions; assay type: organism-based; conditions: in vivo, read-out: GI
[6] = Phytotoxicity against four-leaf stage Oryza sativa (rice) plants assessed as plant growth inhibition at 150 g ai/ha applied through spraying measured 30 days after compound treatment under greenhouse conditions; assay type: organism-based; conditions: in vivo, read-out: GI
[7] = Phytotoxicity against 4-leaf stage Glycine max (soybean) plants assessed as plant growth inhibition at 75 g ai/ha applied through spraying measured 30 days after compound treatment under greenhouse conditions; assay type: organism-based; conditions: in vivo, read-out: GI
Chenopodium album [8] = experiment: Post-emergence herbicidal activity against Chenopodium album seedlings assessed as plant growth inhibition at 75 g ai/ha measured 15 days after compound treatment under greenhouse conditions; assay type: functional; conditions: 360 h, read-out: GI
Chenopodium album [9] = experiment: Post-emergence herbicidal activity against Chenopodium album seedlings assessed as plant growth inhibition at 37.5 g ai/ha measured 15 days after compound treatment under greenhouse conditions; assay type: functional; conditions: 360 h, read-out: GI
Capsella bursa-pastoris = experiment: Post-emergence herbicidal activity against Capsella bursa-pastoris assessed as plant growth inhibition at 75 g ai/ha; assay type: functional; conditions: read-out: GI
Procedure, shortened: (§1)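 Compounds formulated as 100 g/L emulsifiable concentrates in DMF with Tween-80 as emulsifier, then diluted with water. Sprayed post-emergence onto pot-grown plants in a greenhouse, with broadleaf weeds at the 2-leaf stage and grasses at the 1-leaf stage. Clay soil with 1.6% organic matter and CEC 12.1 […]; relative humidity about 50%. Rate (g ai/ha) = active ingredient ÷ pot surface area. Untreated and DMF + Tween-80 solvent controls.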

Symphyotrichum subulatum = experiment: Post-emergence herbicidal activity against Symphyotrichum subulatum assessed as plant growth inhibition at 75 g ai/ha; assay type: functional; conditions: read-out: GI; procedure, shortened: as §1
Boehmeria nivea = experiment: Post-emergence herbicidal activity against Boehmeria nivea assessed as plant growth inhibition at 75 g ai/ha; assay type: functional; conditions: read-out: GI; procedure, shortened: as §1
Amaranthus spinosus = experiment: Post-emergence herbicidal activity against Amaranthus spinosus assessed as plant growth inhibition at 75 g ai/ha; assay type: functional; conditions: read-out: GI; procedure, shortened: as §1
Eleusine indica = experiment: Post-emergence herbicidal activity against Eleusine indica assessed as plant growth inhibition at 75 g ai/ha; assay type: functional; conditions: read-out: GI; procedure, shortened: as §1
Cerastium arvense = experiment: Post-emergence herbicidal activity against Cerastium arvense assessed as plant growth inhibition at 75 g ai/ha; assay type: functional; conditions: read-out: GI; procedure, shortened: as §1
Veronica polita = experiment: Post-emergence herbicidal activity against Veronica polita assessed as plant growth inhibition at 75 g ai/ha; assay type: functional; conditions: read-out: GI; procedure, shortened: as §1
Senna tora = experiment: Post-emergence herbicidal activity against Senna tora assessed as plant growth inhibition at 75 g ai/ha; assay type: functional; conditions: read-out: GI; procedure, shortened: as §1
Alkekengi officinarum = experiment: Post-emergence herbicidal activity against Physalis alkekengi assessed as plant growth inhibition at 75 g ai/ha; assay type: functional; conditions: read-out: GI; procedure, shortened: as §1
Phytolacca acinosa = experiment: Post-emergence herbicidal activity against Raddix phytolaccae assessed as plant growth inhibition at 75 g ai/ha; assay type: functional; conditions: read-out: GI; procedure, shortened: as §1
Ammannia baccifera = experiment: Post-emergence herbicidal activity against Ammannia baccifera assessed as plant growth inhibition at 75 g ai/ha; assay type: functional; conditions: read-out: GI; procedure, shortened: as §1
Ludwigia prostrata = experiment: Post-emergence herbicidal activity against Ludwigia prostrata assessed as plant growth inhibition at 75 g ai/ha; assay type: functional; conditions: read-out: GI; procedure, shortened: as §1
Commelina communis = experiment: Post-emergence herbicidal activity against Commelina communis (Asiatic dayflower) assessed as plant growth inhibition at 75 g ai/ha; assay type: functional; conditions: read-out: GI; procedure, shortened: as §1
Myosoton aquaticum = experiment: Post-emergence herbicidal activity against Myosoton aquaticum assessed as plant growth inhibition at 75 g ai/ha; assay type: functional; conditions: read-out: GI; procedure, shortened: as §1
Sonchus asper = experiment: Post-emergence herbicidal activity against Sonchus asper assessed as plant growth inhibition at 75 g ai/ha; assay type: functional; conditions: read-out: GI; procedure, shortened: as §1
Polygonum humifusum = experiment: Post-emergence herbicidal activity against Polygonum humifusum assessed as plant growth inhibition at 75 g ai/ha; assay type: functional; conditions: read-out: GI; procedure, shortened: as §1
Solanum nigrum = experiment: Post-emergence herbicidal activity against Solanum nigrum (black nightshade) assessed as plant growth inhibition at 75 g ai/ha; assay type: functional; conditions: read-out: GI; procedure, shortened: as §1
Chenopodium album [10] = experiment: Post-emergence herbicidal activity against Chenopodium album seedlings assessed as plant growth inhibition at 150 g ai/ha measured 15 days after compound treatment under greenhouse conditions; assay type: functional; conditions: 360 h, read-out: GI
Amaranthus retroflexus [11] = experiment: Post emergence herbicidal activity against Amaranthus retroflexus seedlings assessed as plant growth inhibition at 75 g ai/ha measured 15 days after compound treatment under greenhouse conditions; assay type: functional; conditions: 360 h, read-out: GI
Amaranthus retroflexus [12] = experiment: Post emergence herbicidal activity against Amaranthus retroflexus seedlings assessed as plant growth inhibition at 37.5 g ai/ha measured 15 days after compound treatment under greenhouse conditions; assay type: functional; conditions: 360 h, read-out: GI
Amaranthus retroflexus [13] = experiment: Post emergence herbicidal activity against Amaranthus retroflexus seedlings assessed as plant growth inhibition at 150 g ai/ha measured 15 days after compound treatment under greenhouse conditions; assay type: functional; conditions: 360 h, read-out: GI
Brassica juncea [14] = experiment: Post-emergence herbicidal activity against Brassica juncea seedlings assessed as plant growth inhibition at 75 g ai/ha measured 15 days after compound treatment under greenhouse conditions; assay type: functional; conditions: 360 h, read-out: GI
Brassica juncea [15] = experiment: Post-emergence herbicidal activity against Brassica juncea seedlings assessed as plant growth inhibition at 37.5 g ai/ha measured 15 days after compound treatment under greenhouse conditions; assay type: functional; conditions: 360 h, read-out: GI
Brassica juncea [16] = experiment: Post-emergence herbicidal activity against Brassica juncea seedlings assessed as plant growth inhibition at 150 g ai/ha measured 15 days after compound treatment under greenhouse conditions; assay type: functional; conditions: 360 h, read-out: GI
Setaria faberi [17] = experiment: Post-emergence herbicidal activity against Setaria faberi (Giant Foxtail) seedlings assessed as plant growth inhibition at 75 g ai/ha measured 15 days after compound treatment under greenhouse conditions; assay type: functional; conditions: 360 h, read-out: GI
Setaria faberi [18] = experiment: Post-emergence herbicidal activity against Setaria faberi (Giant Foxtail) seedlings assessed as plant growth inhibition at 37.5 g ai/ha measured 15 days after compound treatment under greenhouse conditions; assay type: functional; conditions: 360 h, read-out: GI
Setaria faberi [19] = experiment: Post-emergence herbicidal activity against Setaria faberi (Giant Foxtail) seedlings assessed as plant growth inhibition at 150 g ai/ha measured 15 days after compound treatment under greenhouse conditions; assay type: functional; conditions: 360 h, read-out: GI
Digitaria sanguinalis [20] = experiment: Post-emergence herbicidal activity against Digitaria sanguinalis (hairy crabgrass) seedlings assessed as plant growth inhibition at 75 g ai/ha measured 15 days after compound treatment under greenhouse conditions; assay type: functional; conditions: 360 h, read-out: GI
Digitaria sanguinalis [21] = experiment: Post-emergence herbicidal activity against Digitaria sanguinalis (hairy crabgrass) seedlings assessed as plant growth inhibition at 37.5 g ai/ha measured 15 days after compound treatment under greenhouse conditions; assay type: functional; conditions: 360 h, read-out: GI
Digitaria sanguinalis [22] = experiment: Post-emergence herbicidal activity against Digitaria sanguinalis (hairy crabgrass) seedlings assessed as plant growth inhibition at 150 g ai/ha measured 15 days after compound treatment under greenhouse conditions; assay type: functional; conditions: 360 h, read-out: GI
Echinochloa crus-galli [23] = experiment: Post emergence herbicidal activity against Echinochloa crus-galli (barnyard grass) seedlings assessed as plant growth inhibition at 75 g ai/ha measured 15 days after compound treatment under greenhouse conditions; assay type: functional; conditions: 360 h, read-out: GI
Echinochloa crus-galli [24] = experiment: Post emergence herbicidal activity against Echinochloa crus-galli (barnyard grass) seedlings assessed as plant growth inhibition at 37.5 g ai/ha measured 15 days after compound treatment under greenhouse conditions; assay type: functional; conditions: 360 h, read-out: GI
Echinochloa crus-galli [25] = experiment: Post emergence herbicidal activity against Echinochloa crus-galli (barnyard grass) seedlings assessed as plant growth inhibition at 150 g ai/ha measured 15 days after compound treatment under greenhouse conditions; assay type: functional; conditions: 360 h, read-out: GI
[26] = molecular target: T1, Protoporphyrinogen oxidase, chloroplastic (Nicotiana tabacum, UniProt O24163); experiment: Inhibition of Nicotiana tabacum (tobacco) recombinant PPO assessed as protoporphyrin IX formation at room temperature by fluorimetric assay
T1 sequence (O24163 whole entry): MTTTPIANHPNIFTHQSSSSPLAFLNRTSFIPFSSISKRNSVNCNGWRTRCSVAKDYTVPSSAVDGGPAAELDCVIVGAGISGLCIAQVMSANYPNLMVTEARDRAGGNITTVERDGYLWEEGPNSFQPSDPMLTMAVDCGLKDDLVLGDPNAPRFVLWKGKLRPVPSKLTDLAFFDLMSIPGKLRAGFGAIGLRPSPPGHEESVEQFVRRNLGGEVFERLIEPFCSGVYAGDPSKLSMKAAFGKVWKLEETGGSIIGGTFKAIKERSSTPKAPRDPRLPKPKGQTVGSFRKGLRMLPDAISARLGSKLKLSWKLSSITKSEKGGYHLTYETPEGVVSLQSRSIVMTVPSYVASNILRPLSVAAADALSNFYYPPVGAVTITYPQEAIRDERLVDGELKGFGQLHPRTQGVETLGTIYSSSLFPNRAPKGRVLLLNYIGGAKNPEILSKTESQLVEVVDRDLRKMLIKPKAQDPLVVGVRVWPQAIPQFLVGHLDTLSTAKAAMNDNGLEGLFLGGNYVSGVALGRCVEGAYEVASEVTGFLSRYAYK

Cc1nn(-c2cc(NS(C)(=O)=O)c(Cl)cc2Cl)c(=O)n1C(F)F [SULFENTRAZONE]
inhibition at 720 h [1]: 20%
inhibition at 720 h [2]: 100%
inhibition at 720 h [3]: 70%
inhibition at 720 h [4]: 100%
inhibition at 720 h [5]: 20%
inhibition at 720 h [6]: 70%
inhibition at 720 h [7]: 10%
inhibition of growth at 75 g/ha (Chenopodium album [8]): ≥ 90%
inhibition of growth at 37.5 g/ha (Chenopodium album [9]): 60%
inhibition of growth at 75 g/ha (Capsella bursa-pastoris): 100%
inhibition of growth at 75 g/ha (Symphyotrichum subulatum): 100%
inhibition of growth at 75 g/ha (Boehmeria nivea): 100%
inhibition of growth at 75 g/ha (Amaranthus spinosus): 100%
inhibition of growth at 75 g/ha (Eleusine indica): 100%
inhibition of growth at 75 g/ha (Cerastium arvense): > 90%
inhibition of growth at 75 g/ha (Veronica polita): 100%
inhibition of growth at 75 g/ha (Senna tora): > 90%
inhibition of growth at 75 g/ha (Alkekengi officinarum): 100%
inhibition of growth at 75 g/ha (Phytolacca acinosa): 100%
inhibition of growth at 75 g/ha (Ammannia baccifera): 100%
inhibition of growth at 75 g/ha (Ludwigia prostrata): 100%
inhibition of growth at 75 g/ha (Commelina communis): 100%
inhibition of growth at 75 g/ha (Myosoton aquaticum): > 90%
inhibition of growth at 75 g/ha (Sonchus asper): 100%
inhibition of growth at 75 g/ha (Polygonum humifusum): 100%
inhibition of growth at 75 g/ha (Solanum nigrum): 100%
inhibition of growth at 150 g/ha (Chenopodium album [10]): ≥ 90%
inhibition of growth at 75 g/ha (Amaranthus retroflexus [11]): ≥ 90%
inhibition of growth at 37.5 g/ha (Amaranthus retroflexus [12]): 80%
inhibition of growth at 150 g/ha (Amaranthus retroflexus [13]): ≥ 90%
inhibition of growth at 75 g/ha (Brassica juncea [14]): ≥ 90%
inhibition of growth at 37.5 g/ha (Brassica juncea [15]): 80%
inhibition of growth at 150 g/ha (Brassica juncea [16]): ≥ 90%
inhibition of growth at 75 g/ha (Setaria faberi [17]): 80%
inhibition of growth at 37.5 g/ha (Setaria faberi [18]): 60%
inhibition of growth at 150 g/ha (Setaria faberi [19]): ≥ 90%
inhibition of growth at 75 g/ha (Digitaria sanguinalis [20]): 50%
inhibition of growth at 37.5 g/ha (Digitaria sanguinalis [21]): < 50%
inhibition of growth at 150 g/ha (Digitaria sanguinalis [22]): 60%
inhibition of growth at 75 g/ha (Echinochloa crus-galli [23]): ≥ 90%
inhibition of growth at 37.5 g/ha (Echinochloa crus-galli [24]): 80%
inhibition of growth at 150 g/ha (Echinochloa crus-galli [25]): ≥ 90%
Ki [26]: 0.03 µM
